CHOP inhibitor = inhibitors of CHOP promoter induction, primary screen, cell-based, unfolded protein response, luciferase reporter; CHO-K1 CHOP-promoter luciferase, tunicamycin-induced, 15-18 h; inhibition, % at 10 µM; 3.8% of 220,000 active;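 active means compounds that reduced the stress-induced luciferase reporter signal by more than about 70% of percent inhibition, limit read from the data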;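 further: 0% = tunicamycin plus vehicle and 100% = wells without tunicamycin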
Rad51 HR inh = human RAD51 strand exchange inhibitors, primary screen, biochemical, fluorescence. DNA repair protein RAD51 homolog 1 (Homo sapiens), Q06609. hRad51 DNA strand exchange, fluorescence dequenching. inhibition, % at 10 µM. 0.085% of 200,000 active. AID 1385, 2008;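 active means inhibition above 40% at the single screening dose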;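 further: 0% = DMSO control wells and 100% = blanks with heterologous ssDNA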
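Test system – preformed human Rad51 ssDNA filaments · Reagent – Donor/quencher-labelled 47-bp dsDNA substrate · Incubation – 37 °C 15-min filament assembly, 30-min compound preincubation, 15-min exchange · Signal – FRET fluorescence dequenching, excitation 485 nm, emission 520 nm · Read-out – percent inhibition from fluorescence, normalised to plate control and blank means · Benchmarks – plate control and blank wells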
PKD1 kinase inh = inhibitors of human PKD1 kinase, biochemical, fluorescence polarization. AID 797, 2007. PKD1 kinase fluorescence polarization assay. 0.056% of 200,000 active. inhibition, % (concentration not given with the values). Serine/threonine-protein kinase D1 (Homo sapiens), Q15139
Arbovirus anti = antivirals against arbovirus infection, primary screen, cell-based, full library, 10K replicate subset; arbovirus infection cell-based antiviral screen; inhibition, % at 10 µM; 0.37% of 200,000 active; AID 1251, 2008; in the data active means inhibition above about 30%
Wee1 stabilizer = Wee1 degradation inhibitors, primary screen, cell-based, HeLa, Wee1K328M-luciferase, luminescence; reporter increase, % at 5 µM; 1.2% of 220,000 active; HeLa Luc-Wee1K328M stability; 100% = proteasome inhibitor MG132 effect; AID 1321, 2008;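 active means activation above the mean of all tested compounds plus 3 SD, set per screening run, cut at about 8.8% in these data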;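 further: cells exposed to compound for 20 h before luminescence read; 0% = DMSO alone and 100% = MG132 at 30 µM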
L major viab = Leishmania major promastigote growth inhibition, primary screen; Leishmania major promastigotes, resazurin fluorescence viability; 9% of 200,000 active; inhibition, % at 10 µM;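 further: promastigotes grown with compound for 44 hours at 28 °C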
Numbers without * were called inactive; . = no result given. In the library only some 12% were active in any assay of this set; here they are far more common. Unless noted, no stated cut-off is given here; in the data, active means inhibition above about 50%; inactive means the rest.

SMILES	CHOP inhibitor	Rad51 HR inh	PKD1 kinase inh	Arbovirus anti	Wee1 stabilizer	L major viab
Cc1ccc(C(=O)N/N=C\c2ccccn2)cn1	-16	13	.	.	11*	.
CNc1nc(NC#N)nc(SC)n1	9	-7	.	.	8	.
CCOc1ccc(N(CC(=O)Nc2nccs2)S(=O)(=O)c2c(C)[nH]c(=O)[nH]c2=O)cc1	0	2	-2	7	0	-9
O=C(Nc1ccccc1C(=O)N/N=C/c1ccncc1)c1ccccc1	-7	24	-1	-2	0	1
N#Cc1cc(NC(=O)c2ccc(F)cc2)c(=O)n2c1[nH]c1ccccc12	5	-9	-2	7	-3	-1
CC(C)c1nc(N2CCOCC2)c(C#N)c2c1CCC2	72*	-2	9	13	-2	-2
N#C/C(=C\c1cccn1-c1ccccc1)C(=O)NC1CCCCC1	44	-1	-10	-12	1	4
O=C(Nc1nc2ccc(S(=O)(=O)N3CCCCC3)cc2s1)c1ccncc1	-5	-6	2	17	-3	2
COCc1cc(Sc2ccc(Cl)cc2)nc(C)n1	2	3	-1	0	-2	-7
O=C(Nc1nccs1)c1ccc(Cl)s1	17	-3	0	3	0	6
Cc1ccc(-n2c(SCC(N)=O)nnc2-c2cccnc2)c(C)c1	29	-8	-6	-3	-6	-3
S=c1[nH]nc(-c2ccccc2)n1/N=C/c1ccc(-c2ccccc2Cl)o1	-24	.	-7	-12	-2	10
Cc1ccc2sc(N(CCCN(C)C)C(=O)c3ccc(Br)s3)nc2c1C	69	-15	1	-29	3	95*
O=C(N/N=C/c1ccccn1)c1cc([N+](=O)[O-])cc([N+](=O)[O-])c1	29	-5	-3	-2	-3	89*
CCCC(=O)N1CCN(S(=O)(=O)c2cc(Cl)ccc2OC)CC1	-6	8	10	5	1	-5
CC(=O)N1CCN(CC(O)COc2ccc(OCc3ccccc3)cc2)CC1 (configuration not stated)	35	-2	-17	2	-1	32
Cc1ccc2nc(NC(=O)c3ccccn3)sc2c1	97*	.	-1	-30	-4	98*
O=C(COc1ccccc1F)NCC(c1ccco1)N1CCCC1 (configuration not stated)	-2	3	8	12	0	-6
COc1ccc(OC)c(S(=O)(=O)N2CCCc3ccccc32)c1	13	1	9	3	-1	100*
Cc1cc(-c2csc(NC(=O)c3cc4ccccc4o3)n2)c(C)n1C	-22	-1	-13	-3	1	-1
COc1ccc(-n2nc(C(=O)Nc3nc4ccc(OC)cc4s3)c3ccccc3c2=O)c(OC)c1	88*	3	-2	-16	4	-4
COc1ccccc1NC(=O)Nc1ccccc1N1CCOCC1	4	0	.	.	-2	.
O=C(Cc1c[nH]c2ccccc12)NCc1ccccc1F	15	-8	-4	2	-2	1
CC(=O)Nc1ccc(Cc2ccc3[nH]c(=O)cc(C)c3c2)cc1	-23	17	.	.	4	.
Cc1ccc(-c2cn(S(=O)(=O)c3ccc(C)cc3)nc2N)cc1	79*	-1	-3	-10	-2	10
CCOC(=O)n1c(=O)n(Cc2ccc(Cl)cc2Cl)c2ccccc21	81*	-2	-4	7	0	2
Cc1ccc(-n2c(SCC(=O)N3CCCc4ccccc43)nnc2-c2cccnc2)c(C)c1	15	.	6	-2	-2	59*
CCOc1cc(/C=N/NC(=O)c2ccncc2)ccc1OC(=O)c1ccc([N+](=O)[O-])cc1	81*	-7	3	7	-3	-7
N=C1S/C(=C\c2ccco2)C(=O)N1c1nccs1	-2	-5	-7	-30	5	90*

Screening data from PubChem.
